Measurements reported in ChEMBL document CHEMBL3271971, “Antineoplastic and biochemical properties of arylsulfonylhydrazones of 2-formylpyridine N-oxide” (J Med Chem, 1976).

What was measured:
Mus musculus [1] = assay: Effect on protein synthesis in tumor of CD-1 mouse allografted with mouse S180A cells assessed as [14C]-leucine incorporation at 40 mg/kg, ip pretreated for 1 hr followed by radiotracer-addition measured after 1 hr relative to control; assay type: functional; settings: route intraperitoneal
Procedure, shortened: (§1)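 Sarcoma 180 ascites cells implanted 6 days earlier. Mice received a single ip dose of 10–80 mg/kg, then 1 h later an ip tracer: 200 μg thymidine-3H, 200 μg uridine-3H or 125 μg DL-leucine-14C. Tracer was incorporated for 1 h. Specific activity of tumor-cell DNA, RNA or protein is expressed as % of untreated controls. Values are means of 4-16 mice, each analyzed separately.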

Mus musculus [2] = assay: Toxicity in C3H mouse allografted with mouse Hepa129 cells assessed as change in body weight at 20 mg/kg administered qd for 6 days (reference value: 13.5%); assay type: organism-based; parameters: dose 20 mg/kg; settings: in vivo, 144 h
Procedure, shortened: (§2)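 Ascitic tumors were transplanted from a donor mouse bearing a 7-day tumor. Daily doses were given for six consecutive days. Percentage body-weight change from onset to termination of therapy served as the index of drug toxicity.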

Mus musculus [3] = assay: Effect on RNA synthesis in tumor of CD-1 mouse allografted with mouse S180A cells assessed as [3H]-uridine incorporation at 40 mg/kg, ip pretreated for 1 hr followed by radiotracer-addition measured after 1 hr relative to control; assay type: functional; settings: route intraperitoneal; procedure, shortened: as §1
Mus musculus [4] = assay: Toxicity in CD-1 mouse allografted with mouse S180A cells assessed as change in body weight at 40 mg/kg administered qd for 6 days (reference value: 23.2%); assay type: organism-based; parameters: dose 40 mg/kg; settings: in vivo, 144 h
[5] = Antineoplastic activity against mouse S180A cells allografted in CD-1 mouse assessed as mouse survival at 40 mg/kg administered qd for 6 days measured for 50 days relative to control; assay type: functional
Procedure, shortened: (§3)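 Ascitic tumours were transplanted from an appropriate donor mouse carrying a 7-day tumour growth. Drug was given at 10–60 mg/kg/day for six consecutive days. Sensitivity was judged by prolongation of survival time relative to untreated tumour-bearing controls. Mice were weighed throughout, and percentage weight change from onset to end of therapy indicated toxicity.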

Mus musculus [6] = assay: Effect on DNA synthesis in tumor of CD-1 mouse allografted with mouse S180A cells assessed as [3H]-thymidine incorporation at 10 mg/kg, ip pretreated for 1 hr followed by radiotracer-addition measured after 1 hr relative to control; assay type: functional; settings: route intraperitoneal; procedure, shortened: as §1
Mus musculus [7] = assay: Effect on RNA synthesis in tumor of CD-1 mouse allografted with mouse S180A cells assessed as [3H]-uridine incorporation at 80 mg/kg, ip pretreated for 3 hrs followed by radiotracer-addition measured after 1 hr relative to control; assay type: functional; settings: route intraperitoneal
Procedure, shortened: (§4)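 Mice bearing 6-day Sarcoma 180 ascites implants received a single ip dose of 80 mg/kg. At the stated pretreatment time they were given ip tracer: 200 μg thymidine-3H, 200 μg uridine-3H or 125 μg DL-leucine-14C. After 1 h of incorporation, specific radioactivity of DNA, RNA or protein was read as % of control incorporation.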

[8] = Antineoplastic activity against mouse S180A cells allografted in CD-1 mouse assessed as average survival at 40 mg/kg administered qd for 6 days (reference value: 12.9 +/- 1.2 days); assay type: functional; procedure, shortened: as §3
Mus musculus [9] = assay: Effect on DNA synthesis in tumor of CD-1 mouse allografted with mouse S180A cells assessed as [3H]-thymidine incorporation at 20 mg/kg, ip pretreated for 1 hr followed by radiotracer-addition measured after 1 hr relative to control; assay type: functional; settings: route intraperitoneal; procedure, shortened: as §1
Mus musculus [10] = assay: Toxicity in CD-1 mouse allografted with 1-formylisoquinoline thiosemicarbazone-resistant mouse S180A cells assessed as change in body weight at 60 mg/kg administered qd for 6 days (reference value: 29.6%); assay type: organism-based; parameters: dose 60 mg/kg; settings: in vivo, 144 h; procedure, shortened: as §2
[11] = Antineoplastic activity against 1-formylisoquinoline thiosemicarbazone-resistant mouse S180A cells allografted in CD-1 mouse assessed as average survival at 40 mg/kg administered qd for 6 days (reference value: 14.4 +/- 0.9 days); assay type: functional; procedure, shortened: as §3
Mus musculus [12] = assay: Toxicity in BDF1 mouse allografted with mouse L1210 cells assessed as change in body weight at 60 mg/kg administered qd for 6 days (reference value: 13.6%); assay type: organism-based; parameters: dose 60 mg/kg; settings: in vivo, 144 h; procedure, shortened: as §2
Mus musculus [13] = assay: Effect on RNA synthesis in tumor of CD-1 mouse allografted with mouse S180A cells assessed as [3H]-uridine incorporation at 80 mg/kg, ip pretreated for 12 hrs followed by radiotracer-addition measured after 1 hr relative to control; assay type: functional; settings: route intraperitoneal; procedure, shortened: as §4
[14] = Antineoplastic activity against mouse S180A cells allografted in CD-1 mouse assessed as average survival at maximum effective dose administered qd for 6 days (reference value: 12.5 +/- 0.3 days); assay type: functional
Procedure, shortened: (§5)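 Sarcoma 180 ascites cells were transplanted from a donor mouse bearing a 7-day tumour. Each agent was tested at 10–60 mg/kg/day, once daily for six consecutive days, starting 24 h after transplantation, in groups of 5–10 mice. Pooled untreated controls totalled 40 mice. Mice surviving beyond 50 days were counted as 50-day survivors, and body-weight change over therapy served as the toxicity index.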

Mus musculus [15] = assay: Toxicity in CD-1 mouse allografted with mouse S180A cells assessed as change in body weight at maximum effective dose administered qd for 6 days (reference value: 23.2%); assay type: organism-based; settings: 144 h
Ehrlich [16] = assay: Antineoplastic activity against mouse EAC cells allografted in CD-1 mouse assessed as average survival at 60 mg/kg administered qd for 6 days (reference value: 14.4 +/- 1.2 days); assay type: functional; procedure, shortened: as §3
Ehrlich [17] = assay: Antineoplastic activity against mouse EAC cells allografted in CD-1 mouse assessed as mouse survival at 60 mg/kg administered qd for 6 days measured for 50 days relative to control; assay type: functional; procedure, shortened: as §3
[18] = Antineoplastic activity against mouse Hepa129 cells allografted in C3H mouse assessed as mouse survival at 60 mg/kg administered qd for 6 days measured for 50 days relative to control; assay type: functional; procedure, shortened: as §3
Ehrlich [19] = assay: Antineoplastic activity against mouse EAC cells allografted in CD-1 mouse assessed as mouse survival at 40 mg/kg administered qd for 6 days measured for 50 days relative to control; assay type: functional; procedure, shortened: as §3
Ehrlich [20] = assay: Antineoplastic activity against mouse EAC cells allografted in CD-1 mouse assessed as average survival at 20 mg/kg administered qd for 6 days (reference value: 14.4 +/- 1.2 days); assay type: functional; procedure, shortened: as §3
Mus musculus [21] = assay: Effect on RNA synthesis in tumor of CD-1 mouse allografted with mouse S180A cells assessed as [3H]-uridine incorporation at 80 mg/kg, ip pretreated for 6 hrs followed by radiotracer-addition measured after 1 hr relative to control; assay type: functional; settings: route intraperitoneal; procedure, shortened: as §4
[22] = Antineoplastic activity against mouse S180A cells allografted in CD-1 mouse assessed as mouse survival at maximum effective dose administered qd for 6 days measured for 50 days relative to control; assay type: functional; procedure, shortened: as §5
[23] = Antineoplastic activity against mouse Hepa129 cells allografted in C3H mouse assessed as average survival at 20 mg/kg administered qd for 6 days (reference value: 18 +/- 0.6 days); assay type: functional; procedure, shortened: as §3
[24] = Antineoplastic activity against mouse Hepa129 cells allografted in C3H mouse assessed as average survival at 60 mg/kg administered qd for 6 days (reference value: 18 +/- 0.6 days); assay type: functional; procedure, shortened: as §3
Mus musculus [25] = assay: Toxicity in CD-1 mouse allografted with mouse EAC cells assessed as change in body weight at 60 mg/kg administered qd for 6 days (reference value: 26.8%); assay type: organism-based, Ehrlich; parameters: dose 60 mg/kg; settings: in vivo, 144 h; procedure, shortened: as §2

For `Cc1ccc(S(=O)(=O)N/N=C/c2cccc[n+]2[O-])cc1`, which Activity (Mus musculus [1]) is on record?
Its Activity is 93%.

What about the Activity (Mus musculus [2]) of the same molecule?
The Activity was 11%.

What about the Activity (Mus musculus [3]) of the same molecule?
Its Activity is 65%.

And the Activity (Mus musculus [4])?
The Activity was -3.1%.

And the survival at 40 mg/kg [5]?
Its survival at 40 mg/kg is 20%.

And the Activity (Mus musculus [6])?
The Activity was 71%.

And the Activity (Mus musculus [7])?
Its Activity is 62%.

And the Survival [8]?
Its Survival is 36.3 days.

And the Activity (Mus musculus [9])?
Its Activity is 71%.

What about the Activity (Mus musculus [10]) of the same molecule?
Its Activity is 0%.

And the Survival [11]?
The Survival was 24.4 days.

And the Activity (Mus musculus [12])?
The Activity was -5.8%.

What about the Activity (Mus musculus [13]) of the same molecule?
Its Activity is 102%.

What about the Survival [14] of the same molecule?
The Survival was 38.4 days.

What about the Activity (Mus musculus [15]) of the same molecule?
The Activity was -8%.

What about the Survival (Ehrlich [16]) of the same molecule?
The Survival was 40.8 days.

What about the survival at 60 mg/kg (Ehrlich [17]) of the same molecule?
Its survival at 60 mg/kg is 40%.

And the survival at 60 mg/kg [18]?
Its survival at 60 mg/kg is 20%.

What about the survival at 40 mg/kg (Ehrlich [19]) of the same molecule?
The survival at 40 mg/kg was 50%.

What about the Survival (Ehrlich [20]) of the same molecule?
The Survival was 34.6 days.

What about the Activity (Mus musculus [21]) of the same molecule?
Its Activity is 50%.

And the Survival [22]?
Its Survival is 0%.

And the Survival [23]?
Its Survival is 22.2 days.

What about the Survival [24] of the same molecule?
Its Survival is 29.4 days.

And the Activity (Mus musculus [25])?
The Activity was -1.8%.
